IC50, Activity and EC50 data for nine compounds are collected here from ChEMBL document CHEMBL4257474, “Antiproliferative activity of novel isatinyl/indanyl nitrones (INs) as potential spin trapping agents of free radical intermediates” (Medchemcomm, 2018).

pEC50, pIC50: −log10 of the molar value. Active and inactive are the calls of the source. The calls are words filed in the database; no cut-off is given here.

For orientation: pIC50 means −log10 of the IC50, conventionally taken in molar units. A high value points to a small IC50. For orientation: pEC50 means −log10 of the EC50, conventionally taken in molar units.

For assay [1], the system named is MG-63. As to the kind of experiment: Antiproliferative activity against human MG63 cells after 3 days by MTT assay. The settings on record: MG-63, 72 h. It counts as functional, cell-based. In outline:
(§1)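 Osteosarcoma cells were seeded at 4000 per well 6 h before treatment in medium with 10% FBS, penicillin/streptomycin and 2 mM glutamine, at 37 °C and 5% CO2. Compounds came from 40 mM DMSO stocks and were tested at 3–200 µM for 3 days. MTT was added for 2 h and formazan dissolved in 50% DMF/20% SDS pH 4.7 for 16 h. A570 was read versus untreated control; IC50 calculated. Three independent experiments in triplicate.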
(In general: Tetrazolium assays rely on reduction of a dye to a coloured formazan, in cell work by metabolically active cells.)

For assay [2], the system named is HOS-TE85. Briefly: Antiproliferative activity against human HOSTE85 cells after 3 days by MTT assay. It counts as functional, cell-based. The settings on record: HOS-TE85, 72 h. The gist of the method:
as §1

Assay [3] has as its system K562. Briefly: Antiproliferative activity against human K562 cells after 3 days by MTT assay. It counts as functional, cell-based. The gist of the method:
(§2)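 K562 leukemia cells were seeded at 20000 cells per mL in medium with 10% FBS, penicillin/streptomycin and 2 mM glutamine, at 37 °C and 5% CO2. Compounds were diluted from 40 mM DMSO stocks and applied at 3–200 µM for 3 days. MTT was added for 2 h, then lysis in 50% DMF/20% SDS pH 4.7 for 16 h, and A570 read. Proliferation was expressed as % of untreated cells; IC50 calculated. Three independent experiments in triplicate.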

Assay [4] in a line: Antioxidant activity assessed as DPPH free radical scavenging at 1.15 x 10^-6mol/L after 10 mins by UV-vis spectrophotometric analysis relative to control. It counts as functional. In outline: (§3)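 Ethanolic DPPH was added to the compound in ethanol at the stated concentration, within a five-level series of 1.15 × 10^-6 to 9.10 × 10^-6 mol L^-1. After 10 min in the dark, absorbance was read at 517 nm against absolute ethanol. Scavenging was expressed as RSA% = [(A0 − Ai)/A0] × 100, with A0 the absorbance without compound. BHT served as reference. Triplicate.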
In general terms: DPPH is a stable violet radical that fades when it is reduced.

Assay [5] can be described thus: Antioxidant activity assessed as DPPH free radical scavenging at 2.45 x 10^-6mol/L after 10 mins by UV-vis spectrophotometric analysis relative to control. The assay is classed as functional. In outline: as §3
Assay [6] in a line: Antioxidant activity assessed as DPPH free radical scavenging at 4 x 10^-6mol/L after 10 mins by UV-vis spectrophotometric analysis relative to control. The assay is classed as functional. In outline:
as §3

Assay [7] in a line: Antioxidant activity assessed as DPPH free radical scavenging at 6.25 x 10^-6mol/L after 10 mins by UV-vis spectrophotometric analysis relative to control. It counts as functional. In outline: as §3
Assay [8] is described as follows: Antioxidant activity assessed as DPPH free radical scavenging at 9.10 x 10^-6mol/L after 10 mins by UV-vis spectrophotometric analysis relative to control. It counts as functional. The gist of the method: as §3
A short description of assay [9]: Antioxidant activity assessed as DPPH free radical scavenging after 10 mins by UV-vis spectrophotometric analysis. It counts as functional. The gist of the method: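 DPPH and test compound mixed in ethanol at five concentrations, 1.15 × 10^-6 to 9.10 × 10^-6 mol L^-1. After 10 min in the dark, absorbance at 517 nm was read against ethanol blank. RSA% = [(A0 − Ai)/A0] × 100. EC50 (concentration giving 50% radical inhibition) was derived from the RSA% values. BHT was the reference over the same range. Triplicate.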

For assay [10], the system named is MG-63. Briefly: Antiproliferative activity against human MG63 cells at 3 to 200 uM after 3 days by MTT assay. The assay is classed as functional, cell-based. In outline:
as §1

Assay [11] concerns HOS-TE85. Briefly: Antiproliferative activity against human HOSTE85 cells at 3 to 200 uM after 3 days by MTT assay. The assay is classed as functional, cell-based. The gist of the method: as §1
For assay [12], the system named is K562. Briefly: Antiproliferative activity against human K562 cells at 3 to 200 uM after 3 days by MTT assay. It counts as functional, cell-based. In outline:
as §2

In the case of `O=C1Nc2ccccc2/C1=[N+](\[O-])Cc1ccccc1`, the pIC50 with MG-63 [1] was 4.11; in the assay with HOS-TE85 [2], 4.49. Moreover, the result with K562 [3] was inactive. Further, the Activity came out at 1.1% in [4]; 1.1% in assay [5]; 1.2% in [6]; 1.2% in assay [7]; 78% in assay [8]. Also, the pEC50 in assay [9] was 5.74.
For the compound `O=C1Nc2ccc([N+](=O)[O-])cc2/C1=[N+](\[O-])Cc1ccccc1`, the pIC50 in the assay with MG-63 [1] is 4.11; in the assay on HOS-TE85 [2], 4.49. Further, the result in the assay on K562 [3] was inactive. Besides, the values for the Activity in assay [6], in [7] and in [8] were 60%, 67% and 80%, respectively. Besides, the pEC50 in assay [9] is 6.00.
Consider `[O-]/[N+](Cc1ccccc1)=C1/CCc2ccccc21`, for which the result in the assay with K562 [3], with MG-63 [10], with HOS-TE85 [11] and with K562 [12] was inactive. Besides, the Activity was 1.1% in [4]; 1.2% in [5]; 1.3% in [6]; 70% in [7]; 79% in assay [8]. In addition, in assay [9], the pEC50 was 5.92.
As for `C/[N+]([O-])=C1\C(=O)Nc2ccc([N+](=O)[O-])cc21`, the negative logarithm of the IC50 (pIC50) in the assay with HOS-TE85 [2] is 4.49. Further, in the assay on K562 [3], the outcome was inactive. Further, the figures for the Activity in [6], in [7] and in assay [8] were 1.1%, 72% and 79%, respectively. Also, the negative-log EC50 (pEC50) in assay [9] was 5.92.
Regarding `C/[N+]([O-])=C1\CCc2ccccc21`, the result in the assay on K562 [3], with MG-63 [10], with HOS-TE85 [11] and with K562 [12] was inactive. Also, the Activity in assay [6] was 1.1%; in assay [7] it was 60%; in assay [8], 78%. For the same compound, in assay [9], the pEC50 was 5.89.
In the case of `C/[N+]([O-])=C1\CCc2cc(F)ccc21`, the result in the assay on K562 [3], in the assay on MG-63 [10], in the assay on HOS-TE85 [11] and in the assay on K562 [12] was inactive. For the same compound, the Activity in assay [6] was found to be 1.1%; in assay [7] it was 1.2%; in assay [8], 79%. Further, the pEC50 in assay [9] was 5.74.
For the compound `O=C1Nc2ccccc2/C1=[N+](\[O-])c1ccccc1`, the outcome with K562 [3], with MG-63 [10], in the assay with HOS-TE85 [11] and in the assay on K562 [12] was inactive. Moreover, the Activity in [4] is 1.1%; in [5] it was 1.2%; in assay [6], 1.2%; in assay [7], 69%; in assay [8], 80%. Besides, the pEC50 in assay [9] is 5.89.
For the compound `CN1C(=O)/C(=[N+](/[O-])Cc2ccccc2)c2ccccc21`, the pIC50 in the assay on MG-63 [1] was 4.11; in the assay with K562 [3] (K562, 72 h) it was 4.11. The Activity came to 1.2% in [4]; 60% in [5]; 68% in assay [6]; 70% in [7]; 79% in [8]. Besides, the pEC50 in assay [9] was 6.22.
As to `Cc1cc(C(C)(C)C)c(O)c(C(C)(C)C)c1` [BUTYLATED HYDROXYTOLUENE], the Activity in [5] was determined as 4.6%; in [6], 11.7%; in [7], 23%; in assay [8], 27%. Moreover, the pEC50 in [9] was 5.42.
